Legend:
[1] = Inhibition of Plasmodium berghei DHODH expressed in Escherichia coli DH5alpha using 2,6-dichoroindophenol substrate by spectrophotometric analysis
[2] = biological target: Dihydroorotate dehydrogenase (quinone), mitochondrial (Homo sapiens, UniProt Q02127); assay: Inhibition of human DHODH expressed in Escherichia coli BL21(DE3) using 2,6-dichoroindophenol substrate by spectrophotometric analysis
Plasmodium falciparum = assay: Antiplasmodial activity against Plasmodium falciparum 3D7 infected in human erythrocytes assessed as inhibition of [3H]hypoxanthine incorporation after 48 hrs; assay type: functional, organism-based
Outline: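 Clone 3D7 grown in RPMI-1640 with 20% human type A+ plasma and 2% (w/v) red blood cells. Proliferation measured by standard [3H]-hypoxanthine uptake in infected erythrocytes.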

[3] = biological target: T1, Dihydroorotate dehydrogenase (Plasmodium falciparum, UniProt Q54A96); assay: Inhibition of Plasmodium falciparum DHODH expressed in Escherichia coli DH5alpha using 2,6-dichoroindophenol substrate by spectrophotometric analysis
T1 sequence (Q54A96 whole entry): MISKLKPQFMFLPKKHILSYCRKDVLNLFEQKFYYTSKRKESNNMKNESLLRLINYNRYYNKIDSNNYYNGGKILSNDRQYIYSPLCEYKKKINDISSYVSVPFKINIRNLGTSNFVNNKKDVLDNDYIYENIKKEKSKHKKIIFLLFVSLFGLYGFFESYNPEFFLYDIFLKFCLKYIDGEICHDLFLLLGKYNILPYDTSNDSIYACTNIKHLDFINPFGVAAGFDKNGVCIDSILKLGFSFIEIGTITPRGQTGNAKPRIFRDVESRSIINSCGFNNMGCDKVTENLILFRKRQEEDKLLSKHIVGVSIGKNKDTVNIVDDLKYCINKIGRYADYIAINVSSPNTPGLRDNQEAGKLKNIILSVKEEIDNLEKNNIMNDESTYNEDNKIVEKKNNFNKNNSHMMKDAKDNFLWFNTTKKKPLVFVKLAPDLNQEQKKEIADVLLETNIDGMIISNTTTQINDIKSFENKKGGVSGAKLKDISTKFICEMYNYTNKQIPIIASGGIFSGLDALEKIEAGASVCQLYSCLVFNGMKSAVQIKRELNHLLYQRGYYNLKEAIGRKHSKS
Outline: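 Recombinant purified enzyme; colorimetric steady-state assay following DCIP (120 micromolar) reduction at 600 nm, coupled to CoQ_D reoxidation. Started with enzyme (5–10 nM final), 20 °C. IC50 fitted across inhibitor concentrations, triplicate points each.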

[4] = Cmax in Swiss mouse at 10 mg/kg, po; assay type: ADME, organism-based; design: dose 10 mg/kg, route oral; settings: in vivo
Outline: (§1)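 Single 10 mg/kg oral gavage dose (0.1 mL) given as a suspension in 0.5% w/v Na carboxymethylcellulose, 0.5% v/v benzyl alcohol, 0.4% v/v Tween 80. Food and water ad libitum. One cardiac-puncture blood sample per mouse at 1, 2, 4, 7.5, 16 and 24 h. Heparinised plasma stored at –20°C, acetonitrile-precipitated and quantified by LC-MS against a plasma calibration curve; quantitation limit 0.003 μM.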

[5] = Plasma concentration in Swiss mouse at 10 mg/kg, po up to 4 hrs; assay type: ADME, organism-based; design: dose 10 mg/kg, route oral; outline: as §1
Plasmodium berghei = assay: Antimalarial activity against erythrocytic stage of Plasmodium berghei NK65 infected in BALB/c mouse assessed as reduction in parasitemia at 50 mg/kg, po administered QD for 4 days starting 1 day post-infection measured 24 hrs post-last dose relative to vehicle-treated control; assay type: functional; design: scale not given: the % may be the effect or the level left
Outline: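 Female BALB/c mice, 8–10 weeks old, infected IP with 2×10^7 infected erythrocytes (200 μL) 24 h before first dose; minimum 0.1% parasitemia confirmed before treatment. Oral dosing 1× daily for 4 consecutive days, vehicle or chloroquine (10 mg/kg oral, same schedule) as controls. Parasitemia from Wright-Giemsa-stained thin blood smears, tail-vein bleeds daily.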

[6] = Drug metabolism in mouse liver microsomes by LC/MS analysis; assay type: ADME, Microsome
Outline: (§2)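 Compound at 1 μM incubated at 37°C with pooled human or mouse liver microsomes (0.4 mg/mL protein). Reaction started with NADPH-regenerating system (1 mg/mL NADP, 1 mg/mL glucose-6-phosphate, 1 U/mL G6PDH, 0.67 mg/mL MgCl2) and quenched at time points with ice-cold acetonitrile. Parent loss tracked by LC/MS against a microsomal-matrix calibration curve. First-order depletion rate constant came from an exponential decay fit.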

Liver microsomes [7] = assay: Half life in human liver microsomes at 1 uM by LC/MS analysis; assay type: ADME, Microsome; outline: as §2
Liver microsomes [8] = assay: Intrinsic clearance in human liver microsomes assessed per mg of protein at 1 uM by LC/MS analysis; assay type: ADME, Microsome; outline: as §2
[9] = Plasma concentration in Swiss mouse at 10 mg/kg, po at 16 hrs; assay type: ADME, organism-based; design: dose 10 mg/kg, route oral; outline: as §1
Liver [10] = assay: Intrinsic clearance in mouse liver microsomes assessed per mg of protein at 1 uM by LC/MS analysis; assay type: ADME, Microsome; outline: as §2
Liver microsomes [11] = assay: Drug metabolism in human liver microsomes by LC/MS analysis; assay type: ADME, Microsome; outline: as §2
Mus musculus = assay: Toxicity in Swiss mouse assessed as adverse effects at 10 mg/kg, po; assay type: organism-based; design: dose 10 mg/kg, route oral; settings: in vivo
Outline: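 Mice watched for adverse reactions after one oral 10 mg/kg dose, given as a suspension in aqueous carboxymethylcellulose/benzyl alcohol/Tween 80 vehicle.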

Liver [12] = assay: Half life in mouse liver microsomes at 1 uM by LC/MS analysis; assay type: ADME, Microsome; outline: as §2

Chain of Dihydroorotate dehydrogenase (quinone), mitochondrial (Q02127 whole entry): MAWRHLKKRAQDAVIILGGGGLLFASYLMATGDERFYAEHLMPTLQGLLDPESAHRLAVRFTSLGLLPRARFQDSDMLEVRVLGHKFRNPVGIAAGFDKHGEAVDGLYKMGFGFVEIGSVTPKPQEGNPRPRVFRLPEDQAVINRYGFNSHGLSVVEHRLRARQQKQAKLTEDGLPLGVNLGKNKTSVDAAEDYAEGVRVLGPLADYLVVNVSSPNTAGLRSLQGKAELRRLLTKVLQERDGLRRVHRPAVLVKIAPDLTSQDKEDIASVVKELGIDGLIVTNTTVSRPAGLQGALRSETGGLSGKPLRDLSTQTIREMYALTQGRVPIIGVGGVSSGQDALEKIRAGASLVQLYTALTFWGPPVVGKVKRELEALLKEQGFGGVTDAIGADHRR

SMILES	IC50 [1]	IC50 [2]	EC50 (Plasmodium falciparum)	IC50 [3]	also measured
Cc1nc(Nc2ccc3ccccc3c2)c2nc[nH]c2n1	11 µM	> 100 µM	2.2 µM	0.44 µM	–
Cc1cc(NC(=O)c2ccccc2)n2ncnc2n1	> 100 µM	> 100 µM	> 100 µM	> 100 µM	–
Cc1cc(Nc2ccc3ccccc3c2)n2ncnc2c1	6.3 µM	–	5.2 µM	4.8 µM	–
Cc1cc(Nc2ccc(C(F)(F)F)cc2)n2ccnc2n1	0.17 µM	> 100 µM	0.32 µM	0.077 µM	Cmax [4]: 3900 nM; concentration at 4 h [5]: > 1000 nM; Activity (Plasmodium berghei): 56%; Drug metabolism [6]: Not Active; t1/2 (Liver microsomes [7]): 6.13 h; CLint (Liver microsomes [8]): 4.7 µL/min/mg; concentration at 16 h [9]: < 3 nM; CLint (Liver [10]): 34 µL/min/mg; Drug metabolism (Liver microsomes [11]): Not Active; Activity (Mus musculus): Non-toxic; t1/2 (Liver [12]): 0.863 h
Cc1nc(Nc2n[nH]cc2C#N)c2nc[nH]c2n1	–	–	> 25 µM	> 100 µM	–
Cc1nc(Nc2ccc3ccccc3c2)c2cn[nH]c2n1	–	–	> 12.5 µM	> 100 µM	–
Cc1cc(Nc2ccc3ccccc3c2)n2nccc2n1	3.3 µM	> 100 µM	0.91 µM	0.4 µM	–
Cc1nc(Nc2cnc3ccccc3c2)c2nc[nH]c2n1	–	–	> 10 µM	27 µM	–
Cc1cc(Nc2ccc3ccccc3c2)n2ccnc2n1	2.8 µM	> 100 µM	0.19 µM	0.15 µM	–
Cc1nc(Nc2ccc3ncccc3c2)c2nc[nH]c2n1	–	–	3.2 µM	> 25 µM	–
Cc1nc(Nc2ccc3cc4ccccc4cc3c2)c2nc[nH]c2n1	> 10 µM	–	3.2 µM	4.8 µM	–
Cc1cc(Nc2ccc3ccccc3c2)c2nncn2n1	> 50 µM	–	> 5 µM	> 50 µM	–
Cc1cc(NC(=O)c2ccc(C(F)(F)F)cc2)n2ncnc2n1	> 100 µM	> 100 µM	> 50 µM	> 100 µM	–

Source: ChEMBL document CHEMBL2169788, “Bioisosteric transformations and permutations in the triazolopyrimidine scaffold to identify the minimum pharmacophore required for inhibitory activity against Plasmodium falciparum dihydroorotate dehydrogenase” (J Med Chem, 2012)
